Assay results reported in ChEMBL document CHEMBL5042548, “Multiparameter Optimization of Oxidative Phosphorylation Inhibitors for the Treatment of Pancreatic Cancer” (J Med Chem, 2022).
pIC50: −log10 of the molar value. Active and inactive are the calls of the source. The calls are words filed in the database; no cut-off is given here.

Legend:
MIA PaCa-2 [1] = assay: Cytotoxicity against human MIA PaCa-2 cells assessed as inhibition of cell growth incubated for overnight in galactose-containing medium followed by compound addition and measured after 3 days by MTT assay; assay type: functional, cell-based; conditions: MIA PaCa-2, 72 h
Summary of the method: (§1)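 MIA PaCa-2 3-day MTT in glucose medium (RPMI 1640 + 10% FBS) or galactose medium (glucose-free RPMI + 10 mM galactose + 10% FBS). Galactose wells are seeded at 8000 cells/well. MTT read-out is at 570 nm after DMSO solubilization. IC50 is by nonlinear regression; ≥3 independent experiments.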

[2] = Toxicity in C57BL/6 mouse allografted with mouse Panc02 cells assessed as body weight loss at 2.5 mg/kg, ip administered once a day for 28 days and measured twice per week; assay type: organism-based; conditions: in vivo, 672 h, time 28 day
Summary of the method: (§2)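 Female C57BL/6 mice, 6-10 weeks old, get 5×10^6 Pan02 cells s.c. in the right flank and are randomized at ~100 mm3 (n = 5/group). Dosing is daily for 28 days. Vehicle is 10% DMSO/50% PG/40% saline, except 15 mg/kg uses 10% DMSO/60% PG/30% saline. Caliper volume (length×width²)/2 and body weight are recorded twice weekly.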

[3] = Metabolic stability in human liver microsomes assessed as half life at 10 uM measured up to 60 mins in presence of NADPH by LC-MS/MS analysis; assay type: ADME, Microsome; conditions: for half-life at 10 µM: liver microsomes; for t1/2: microsomes, 1 h, 10 µM
MIA PaCa-2 [4] = assay: Cytotoxicity against human MIA PaCa-2 cells assessed as inhibition of cell growth incubated for overnight in glucose-containing medium followed by compound addition and measured after 3 days by MTT assay; assay type: functional, cell-based; conditions: MIA PaCa-2, 72 h; summary of the method: as §1
[5] = Inhibition of oxidative phosphorylation in human MIA PaCa-2 cells assessed as reduction in ATP production incubated for 24 hrs in glucose-containing medium by celltiter-glo luminescence cell viability assay; assay type: functional, cell-based; conditions: MIA PaCa-2, 24 h
Summary of the method: (§3)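 MIA PaCa-2 cells are seeded at 10000 cells/well in glucose RPMI + 10% FBS or in glucose-free RPMI + 10 mM galactose + 10% FBS. Total ATP is measured by CellTiter-Glo luminescence 24 h after compound. IC50 is by nonlinear regression; ≥3 independent experiments.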

[6] = Inhibition of oxidative phosphorylation in human MIA PaCa-2 cells assessed as reduction in ATP production incubated for 24 hrs in galactose-containing medium by celltiter-glo luminescence cell viability assay; assay type: functional, cell-based; conditions: MIA PaCa-2, 24 h; summary of the method: as §3
[7] = Toxicity in C57BL/6 mouse allografted with mouse Panc02 cells assessed as drug tolerability at 2.5 mg/kg, ip administered once a day for 28 days; assay type: organism-based; conditions: in vivo, 672 h, time 28 day
[8] = Metabolic stability in mouse liver microsomes assessed as half life at 10 uM measured up to 60 mins in presence of NADPH by LC-MS/MS analysis; assay type: ADME, Microsome; conditions: for half-life at 10 µM: liver microsomes; for t1/2: microsomes, 1 h, 10 µM
Panc02 = assay: Antitumor activity against mouse Panc02 cells allografted in C57BL/6 mouse syngeneic model assessed as tumor growth inhibition at 2.5 mg/kg, ip administered once daily for 28 days and measured twice per week; assay type: functional, organism-based; conditions: time 28.0 day; summary of the method: as §2
BXPC-3 = assay: Cytotoxicity against human BXPC-3 cells assessed as inhibition of cell growth incubated for overnight in glucose-containing medium followed by compound addition and measured after 7 days by MTT assay; assay type: functional, cell-based; conditions: BXPC-3, 168 h
Summary of the method: (§4)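 7-day MTT in glucose medium (RPMI 1640 + 10% FBS). Seeding is 200 cells/well for MIA PaCa-2 and 300 cells/well for BxPC-3, overnight at 37 °C, 5% CO2, before compound. MTT 3 mg/mL is added for 4 h, then DMSO, and absorbance is read at 570 nm. IC50 is by nonlinear regression; ≥3 independent experiments.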

MIA PaCa-2 [9] = assay: Cytotoxicity against human MIA PaCa-2 cells assessed as inhibition of cell growth incubated for overnight in glucose-containing medium followed by compound addition and measured after 7 days by MTT assay; assay type: functional, cell-based; conditions: MIA PaCa-2, 168 h; summary of the method: as §4
[10] = Toxicity in C57BL/6 mouse allografted with mouse Panc02 cells assessed as body weight loss at 7.5 mg/kg, ip administered once a day for 28 days and measured twice per week; assay type: organism-based; conditions: in vivo, 672 h, time 28 day; summary of the method: as §2
[11] = Toxicity in C57BL/6 mouse allografted with mouse Panc02 cells assessed as drug tolerability at 7.5 mg/kg, ip administered once a day for 28 days; assay type: organism-based; conditions: in vivo, 672 h, time 28 day

Row | Structure (SMILES) | pIC50 (MIA PaCa-2 [1]) | pIC50 (MIA PaCa-2 [4]) | pIC50 (BXPC-3) | pIC50 (MIA PaCa-2 [9]) | other results
1 | O=C([C@@H]1CCCN(S(=O)(=O)c2ccc(S(=O)(=O)C3CCC3)cc2)C1)N1CCC(F)(F)CC1 | 7.90 | < 5.52 | 7.11 | 8.05 | Activity [2]: Non-Toxic; half-life at 10 µM [3]: > 60 min; pIC50 [5]: < 5.52; pIC50 [6]: 7.80; Activity [7]: Non-Toxic; half-life at 10 µM [8]: 44 min; Activity (Panc02): Active
2 | CCN(CC)S(=O)(=O)c1ccc(S(=O)(=O)N2CCC[C@@H](C(=O)N3CCOCC3)C2)cc1 | 6.80 | < 5.00 | 6.10 | 6.46 | –
3 | FC(F)(F)c1ccc(/C=C/c2nc(COc3ccc(CCCCn4ccnn4)cc3)co2)cc1 [MUBRITINIB] | – | – | – | 7.29 | –
4 | CC(C)CS(=O)(=O)c1ccc(S(=O)(=O)N2CCC[C@@H](C(=O)N3CCC(F)(F)CC3)C2)cc1 | – | – | 6.51 | 7.10 | –
5 | CCN(CC)S(=O)(=O)c1ccc(S(=O)(=O)N2CCC[C@@H](C(=O)N3CCC(C(F)F)CC3)C2)cc1 | 6.85 | < 5.00 | 6.35 | 6.38 | –
6 | CCN(CC)S(=O)(=O)c1ccc(S(=O)(=O)N2CCC[C@@H](C(=O)N3CCC(C(F)(F)F)CC3)C2)cc1 | 6.96 | < 5.00 | 6.43 | 6.49 | –
7 | CCN(CC)S(=O)(=O)c1ccc(S(=O)(=O)N2CCC[C@@H](C(=O)N[C@H]3CC[C@H](OC)CC3)C2)cc1 | 5.64 | < 5.00 | 5.70 | 5.87 | –
8 | CC(C)NS(=O)(=O)c1ccc(S(=O)(=O)N2CCC[C@@H](C(=O)N3CCC(F)(F)CC3)C2)cc1 | – | – | 6.33 | 6.46 | t1/2 [3]: 19.7 min; t1/2 [8]: 23.1 min
9 | O=C([C@@H]1CCCN(S(=O)(=O)c2ccc(S(=O)(=O)N3CC[C@H](O)C3)cc2)C1)N1CCC(F)(F)CC1 | – | – | 6.24 | 6.23 | –
10 | CCN(CC)C(=O)c1ccc(S(=O)(=O)N2CCC[C@@H](C(=O)N3CCC(F)(F)CC3)C2)cc1 | – | – | 6.62 | 7.15 | –
11 | CCN(CC)S(=O)(=O)c1ccc(S(=O)(=O)N2CCC[C@@H](C(=O)N[C@@H]3CCOC3)C2)cc1 | 7.00 | < 5.00 | 5.64 | 6.12 | –
12 | CCN(CC)S(=O)(=O)c1ccc(S(=O)(=O)N2CCC[C@@H](C(=O)N[C@H]3CCOC3)C2)cc1 | 6.54 | < 5.00 | 5.28 | 5.78 | –
13 | CN(C)S(=O)(=O)c1ccc(S(=O)(=O)N2CCC[C@@H](C(=O)N3CCC(F)(F)CC3)C2)cc1 | 7.14 | < 5.52 | 6.25 | – | Activity [10]: Non-Toxic; half-life at 10 µM [3]: > 60 min; pIC50 [5]: < 5.52; pIC50 [6]: 7.10; half-life at 10 µM [8]: 32 min; Activity [11]: Non-Toxic
14 | CCC(CC)S(=O)(=O)c1ccc(S(=O)(=O)N2CCC[C@@H](C(=O)N3CCC(F)(F)CC3)C2)cc1 | – | – | 7.40 | 7.89 | t1/2 [3]: 17.1 min; t1/2 [8]: 8.7 min
15 | CCN(CC)S(=O)(=O)c1ccc(S(=O)(=O)N2CCC[C@@H](C(=O)N3CCC(COC)CC3)C2)cc1 | 7.30 | < 5.00 | 5.87 | 6.60 | –
16 | CCN(CC)S(=O)(=O)c1ccc(S(=O)(=O)N2CCC[C@@H](C(=O)N3CCC(OC)CC3)C2)cc1 | 7.30 | < 5.00 | 5.85 | 6.85 | –
17 | CCN(CC)S(=O)(=O)c1ccc(S(=O)(=O)N2CCC[C@@H](C(=O)N3CCC(F)(F)CC3)C2)cc1 | 7.72 | < 5.00 | 6.92 | 7.80 | half-life at 10 µM [3]: 2.74 min; pIC50 [5]: < 5.52; pIC50 [6]: 7.67; t1/2 [8]: 2.6 min
18 | CCP(=O)(CC)c1ccc(S(=O)(=O)N2CCC[C@@H](C(=O)N3CCC(F)(F)CC3)C2)cc1 | – | – | < 4.52 | 4.67 | –
19 | CCN(CC)S(=O)(=O)c1ccc(S(=O)(=O)N2CCC[C@@H](C(=O)N[C@H]3CC[C@@H](OC)CC3)C2)cc1 | 6.23 | < 5.00 | 5.67 | 6.02 | –
20 | O=C([C@@H]1CCCN(S(=O)(=O)c2ccc(S(=O)(=O)C3COC3)cc2)C1)N1CCC(F)(F)CC1 | – | – | 6.44 | 6.96 | –
21 | CCN(CC)S(=O)(=O)c1ccc(S(=O)(=O)N2CCC[C@@H](C(=O)N3CCC(O)CC3)C2)cc1 | 6.64 | < 5.00 | 5.33 | 6.06 | –
22 | CCOC(=O)[C@@H]1CCCN(S(=O)(=O)c2ccc(S(=O)(=O)N(CC)CC)cc2)C1 | – | – | – | – | GI50 (MIA PaCa-2 [9]; time 7 day): 600 nM
23 | O=C([C@@H]1CCCN(S(=O)(=O)c2ccc(S(=O)(=O)C3CC3)cc2)C1)N1CCC(F)(F)CC1 | – | – | 6.89 | 7.59 | –
24 | CCN(CC)S(=O)(=O)c1ccc(S(=O)(=O)N2CCC[C@@H](C(=O)N3CCS(=O)(=O)CC3)C2)cc1 | 6.66 | < 5.00 | 5.35 | 6.05 | –
25 | CCN(CC)S(=O)(=O)c1ccc(S(=O)(=O)N2CCC[C@@H](C(=O)N3CC[C@@H](OC)C3)C2)cc1 | 5.97 | < 5.00 | 4.94 | 5.41 | –
26 | CP(C)(=O)c1ccc(S(=O)(=O)N2CCC[C@@H](C(=O)N3CCC(F)(F)CC3)C2)cc1 | – | – | < 4.52 | < 4.52 | –
27 | CCN(CC)S(=O)(=O)c1ccc(S(=O)(=O)N2CCC[C@@H](C(=O)N3CC[C@H](OC)C3)C2)cc1 | 6.34 | < 5.00 | 5.17 | 5.61 | –
28 | CCN(CC)S(=O)(=O)c1ccc(S(=O)(=O)N2CCC[C@@H](C(=O)NC3CCOCC3)C2)cc1 | 5.87 | < 5.00 | 5.07 | 5.42 | –
